Several values for one entry are separate records, joined by “and”; a condition that tells them apart may be missing. Equal values may be shown once. Where a name gives a salt, the structure may show the parent alone. Read-outs that look alike come from different tables or passages of the source. Values belong to the compound of their own block, whether it stands above or below them.
Key:
[1] = cited from earlier work
[2] = Umbilical cord blood and maternal plasma concentrations at delivery; format: in vivo, human; details: 15 patients, detection limit 0.039 μg/mL; for Detected in maternal plasma samples: number of samples at delivery; for Detected in cord plasma samples: number of samples
HIV = details: cited from earlier work
[3] = format: in vivo, human; details: for Cl/F: dose/AUC0–12; for AUC(0-t) / Cmax / Cmin: plasma
[4] = cited from earlier work; remark: listed apart in the source
[5] = Clinical and laboratory safety monitoring of mothers and infants; format: in vivo, human
[6] = Stability in stored plasma; format: in vitro ADME; details: plasma stored at −20°C
In short: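 Human plasma from study participants, stored at −20°C. Test compound and its metabolite were quantified together by reversed-phase HPLC-UV after acetonitrile protein precipitation. Supernatant was injected onto a C-18 column and eluted isocratically with 10mM potassium phosphate pH 4.2:ACN (62:38 v/v) at 1.2 mL/min. Detection was at 206 nm, with a detection limit of 0.039 μg/mL. Validation QC samples spanned multiple concentrations.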

[7] = 1875mg BID 3rd trimester vs 1250mg BID postpartum, (90% CI)
[8] = 1875mg BID 3rd trimester vs 1250mg BID postpartum, (90% CI), listed as Nelfinavir
[9] = 3rd trimester, nelfinavir 1875mg BID, median (IQR), n = 18
[10] = postpartum, nelfinavir 1250mg BID, median (IQR), n=16

Compound: CC(C)CN(C[C@@H](O)[C@H](Cc1ccccc1)NC(=O)O[C@H]1CO[C@H]2OCC[C@H]21)S(=O)(=O)c1ccc(N)cc1 [darunavir]
AUC and Cmax in pregnancy ([1]; standard dosing): substantially decreased

Detected in maternal plasma samples [2]: 13 out of 15
Detected in cord plasma samples [2]: 10 out of 15
AUC0–12 geometric mean ratio 3rd trimester/postpartum [3, 7]: 0.98 (0.71–1.35)
Cl/F geometric mean ratio 3rd trimester/postpartum [3, 7]: 1.54 (1.12–2.11)
Cmax geometric mean ratio 3rd trimester/postpartum [3, 7]: 1.06 (0.85–1.34)
Cmin geometric mean ratio 3rd trimester/postpartum [3, 7]: 0.90 (0.71–1.16)
AUC0–12 geometric mean ratio 3rd trimester/postpartum [3, 8]: 0.98
Cl/F geometric mean ratio 3rd trimester/postpartum [3, 8]: 1.54
Participants with AUC0–12 above target (18.5 μg h/mL) ([3]; 3rd trimester, 1875 mg twice daily, 15 of 18): 83%
Cl/F [3, 9]: 54.9 (40.4–68.9) L/h
AUC(0-t) ([3]; female, human, 1250 mg): 33500 ng·h/mL and 58.9 µM·h
Cmax ([3]; female, human, 1250 mg): 5000 ng/mL
AUC(0-t) ([3]; female, human, 1875 mg): 34200 ng·h/mL and 60.2 µM·h
Patients with increased Cl/F during 3rd trimester compared to the postpartum period ([3]; number of pregnant patients): 11 out of 18
Cmin [3, 9]: 0.47 (0.35–1.33) μg/mL
Cmin [3, 10]: 0.52 (0.22–0.80) μg/mL
Participants with AUC0–12 above target (18.5 μg h/mL) ([3]; postpartum, 1250mg twice daily, 14 of 16): 88%
Cl/F [3, 10]: 37.4 (28.7–43.7) L/h
Stability in plasma [6]: stable
Compound: Cc1c(O)cccc1C(=O)N[C@@H](CSc1ccccc1)[C@H](O)CN1C[C@H]2CCCC[C@H]2C[C@H]1C(=O)NC(C)(C)C [NFV, Nelfinavir mesylate]
Activity against HIV (HIV): moderately potent activity
Subjects meeting the AUC target during the 3rd trimester ([4]; in vivo, 1250 mg): 56%
Placental crossing ([4]; in vivo): crossed the placenta poorly
10th percentile AUC0–12 (target AUC) ([4]; non-pregnant historical controls): 18500 ng·h/mL
Grade 3–4 adverse events treatment-related ([5]; 18 patients): none were determined to be treatment-related
Safety concerns ([5]; increased dose 1875 mg twice daily in third trimester): No major safety concerns were noted

Compound: Cc1cc(C#N)cc(C)c1Oc1nc(Nc2ccc(C#N)cc2)nc(N)c1Br [etravirine]
Exposure during pregnancy [1]: increased

Detected in maternal plasma samples [2]: 10
Detected in cord plasma samples [2]: 3
Cmin geometric mean ratio 3rd trimester/postpartum [3, 7]: 0.78 (0.40–1.26)
M8/NFV AUC ratio [3, 9]: 0.11 (0.08–0.22)
Cmax [3, 9]: 0.66 (0.48–1.12) μg/mL
Cmin [3, 9]: 0.11 (0.05–0.15) μg/mL
Cmax [3, 10]: 1.20 (1.07–1.71) μg/mL
Cmin [3, 10]: 0.14 (0.04–0.21) μg/mL
M8/NFV AUC ratio [3, 10]: 0.30 (0.17–0.35)
Compound: Cc1c(O)cccc1C(=O)N[C@@H](CSc1ccccc1)[C@H](O)CN1C[C@H]2CCCC[C@H]2C[C@H]1C(=O)NC(C)(C)CO [M8, hydroxyl-tert-butylamide]
